Where two headings read alike, the source gives them in different places.
How the values were obtained:
[1] = tested on: ERK1/2 phosphorylation (cannabinoid CB2 receptor-induced); experiment: ERK1/2 phosphorylation immunoblot in CB2-transfected HEK293 cells; type: cell-based; settings: 1.0 μM compound, 5 min; for ERK1/2 phosphorylation in the presence of PTX: 10 ng/ml PTX pretreatment 16 h; for ERK1/2 phosphorylation, fold increase above vehicle: without PTX
How it was run: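 HEK293 cells were transfected with CB2 DNA by Lipofectamine 2000, then pretreated 24 h later in DMEM with or without 10 ng/ml pertussis toxin for 16 h. They were exposed 5 min at 37°C to 1.0 µM test compound; vehicle was DMSO on CB2-transfected cells. Lysates were immunoblotted for phospho-p44/42 and phospho-MEK with chemiluminescent detection. Statistics: one-way ANOVA with Tukey test.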

Jurkat cells = experiment: Jurkat cell proliferation; type: cell-based, human; settings: 72 h; for Cell proliferation inhibition: Jurkat cells, relative to DMSO
How it was run: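 Jurkat cells (T-lymphoblastic leukaemia, endogenous CB2) at passage 4–12 were grown in RPMI 1640 with 10% FBS and 1% antibiotic-antimycotic at 37°C and 5% CO2. Cells were plated at 10^5 cells/ml and given test compound in RPMI (DMSO vehicle) for 70 h. CellTiter 96 AQueous One was then added for 2 h and A490 read. Percent inhibition was taken relative to DMSO. Triplicate; mean ± S.E.M.; one-way ANOVA with Tukey.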

cannabinoid CB2 receptor [2] = target: T1, cannabinoid CB2 receptor (Homo sapiens, UniProt P34972); experiment: Radioligand competition binding with [3H]CP55,940, CB2
T1 sequence (P34972 whole entry): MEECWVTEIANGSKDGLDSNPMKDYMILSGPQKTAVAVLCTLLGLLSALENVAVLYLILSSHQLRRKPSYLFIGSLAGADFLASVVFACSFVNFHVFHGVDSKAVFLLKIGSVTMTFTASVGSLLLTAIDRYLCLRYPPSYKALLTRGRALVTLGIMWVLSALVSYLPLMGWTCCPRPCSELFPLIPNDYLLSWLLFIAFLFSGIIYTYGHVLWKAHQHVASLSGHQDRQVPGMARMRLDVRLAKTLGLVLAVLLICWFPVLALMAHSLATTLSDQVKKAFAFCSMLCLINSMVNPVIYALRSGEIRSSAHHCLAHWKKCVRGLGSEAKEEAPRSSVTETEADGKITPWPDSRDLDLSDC

cannabinoid CB2 receptor [3] = target: T1, cannabinoid CB2 receptor; experiment: [35S]GTPγS binding stimulation; type: biochemical
cannabinoid CB2 receptor [4] = target: T1, cannabinoid CB2 receptor; settings: read-out: EC50, cAMP accumulation screen; prior screen; ref Ogawa et al., 2017; cited from earlier work
cannabinoid CB2 receptor [5] = target: T1, cannabinoid CB2 receptor; settings: read-out: Ki, cannabinoid CB2 receptor, ref Huffman et al., cited from earlier work
cannabinoid CB1 receptor = cannabinoid CB1 receptor (Homo sapiens, UniProt P21554); settings: read-out: Ki, cannabinoid CB1 receptor, ref Huffman et al., cited from earlier work
Sequence of cannabinoid CB1 receptor (P21554 whole entry): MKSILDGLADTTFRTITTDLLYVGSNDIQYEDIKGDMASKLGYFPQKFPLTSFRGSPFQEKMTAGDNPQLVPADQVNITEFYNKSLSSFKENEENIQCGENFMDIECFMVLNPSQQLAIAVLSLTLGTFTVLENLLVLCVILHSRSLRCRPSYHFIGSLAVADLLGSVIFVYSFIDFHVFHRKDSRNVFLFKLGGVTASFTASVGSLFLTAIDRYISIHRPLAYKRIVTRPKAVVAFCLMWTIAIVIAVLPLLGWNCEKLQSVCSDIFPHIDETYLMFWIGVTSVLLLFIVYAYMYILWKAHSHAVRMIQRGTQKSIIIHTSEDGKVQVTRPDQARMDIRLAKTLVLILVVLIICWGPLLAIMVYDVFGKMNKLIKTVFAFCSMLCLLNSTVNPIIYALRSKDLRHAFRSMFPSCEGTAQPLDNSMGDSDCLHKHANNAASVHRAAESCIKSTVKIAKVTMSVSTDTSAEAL

[6] = Homo sapiens, Jurkat, read-out: Cell proliferation inhibition

Row | Structure (SMILES) | ERK1/2 phosphorylation in the presence of PTX [1] | ERK1/2 phosphorylation, fold increase above vehicle [1] | Ki (cannabinoid CB2 receptor [2]) [nM] | EC50 (cannabinoid CB2 receptor [3]) [nM] | EC50 (cannabinoid CB2 receptor [4]) [nM] | other results
1 | CCOC(=O)c1ccccc1NC(=O)CN(c1cccc(C)c1C)S(=O)(=O)c1ccccc1 [ABK5, ethyl 2-(2-(N-(2,3-dimethylphenyl)phenylsulfonamido)acetamido)benzoate] | prevented by the addition of PTX | induce ERK1/2 phosphorylation |  |  |  | inhibition at 0.1 µM (Jurkat cells; [6]): 15 ± 2%; inhibition at 10 µM (Jurkat cells; [6]): 20 ± 1%
2 | COC(=O)c1ccccc1NC(=O)CN(c1ccccc1OC)S(=O)(=O)c1ccc(C)cc1 [ABK6, benzoic acid, 2-[[2-[(2-methoxyphenyl)[(4-methylphenyl)sulfonyl]amino]acetyl]amino]-, methyl ester] | prevented by the addition of PTX | induce ERK1/2 phosphorylation | 102 ± 7 | 13 ± 4 | 2 | 
3 | CCC(C(=O)Nc1sc2c(c1C(N)=O)CCCCCC2)c1ccccc1 (centres unmarked) [ABK7, 2-(2-phenylbutanamido)-4,5,6,7,8,9-hexahydrocycloocta[b]thiophene-3-carboxamide] | prevented by the addition of PTX | induce ERK1/2 phosphorylation | 317 ± 117 | 31 ± 14 | 32 | 
4 | CCCCCCC(C)(C)c1ccc([C@@H]2C[C@H](O)CC[C@H]2CCCO)c(O)c1 [CP55,940, reference compound] |  |  |  |  |  | Cell proliferation inhibition (Jurkat cells; 0.1 μM): 7±3%; Cell proliferation inhibition (Jurkat cells; 10 μM): 26±8%
5 | CCCCCCC(C)(C)c1ccc2c(c1)OC(C)(C)[C@@H]1CC=C(CO)C[C@@H]21 [JWH-051] |  |  |  |  |  | Ki (cannabinoid CB2 receptor [5]; 1996): 0.032 nM; Ki (cannabinoid CB1 receptor; 1996): 1.2 nM
6 | CCCC(C)(C)c1ccc2c(c1)OC(C)(C)[C@@H]1CC=C(C)C[C@@H]21 [JWH-133] |  |  |  |  |  | Ki (cannabinoid CB2 receptor [5]; 1999): 3.4 nM; Ki (cannabinoid CB1 receptor; 1999): 677 nM

From article PMC6534466 (European journal of pharmacology, 2019)
